The values below come from ChEMBL document CHEMBL4049387, “Combination of l-Carnitine with Lipophilic Linkage-Donating Gemcitabine Derivatives as Intestinal Novel Organic Cation Transporter 2-Targeting Oral Prodrugs” (J Med Chem, 2017).

In data set [1] the target is T1, Organic cation/carnitine transporter 2 (Rattus norvegicus, UniProt O70594).
T1 sequence (O70594 whole entry): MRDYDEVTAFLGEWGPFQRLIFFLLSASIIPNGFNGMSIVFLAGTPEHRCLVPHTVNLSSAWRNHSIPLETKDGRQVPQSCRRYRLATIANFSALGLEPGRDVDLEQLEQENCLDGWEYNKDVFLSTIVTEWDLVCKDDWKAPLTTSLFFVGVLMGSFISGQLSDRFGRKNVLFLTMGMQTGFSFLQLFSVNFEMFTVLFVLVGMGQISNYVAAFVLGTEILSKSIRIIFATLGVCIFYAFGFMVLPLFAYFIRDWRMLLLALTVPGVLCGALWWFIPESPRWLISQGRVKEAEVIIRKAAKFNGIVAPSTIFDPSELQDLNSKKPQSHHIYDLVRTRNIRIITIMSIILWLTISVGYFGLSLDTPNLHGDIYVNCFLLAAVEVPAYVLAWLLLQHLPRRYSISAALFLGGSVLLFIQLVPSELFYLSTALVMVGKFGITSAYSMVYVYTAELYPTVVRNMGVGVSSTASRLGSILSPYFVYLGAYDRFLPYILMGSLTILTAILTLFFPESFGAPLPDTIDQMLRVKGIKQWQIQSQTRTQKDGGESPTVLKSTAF
The data set can be described thus: Ratio of drug transport assessed as OCTN2 transporter mediated effective permeability in rat jejunum at 76 uM in absence of L-carnitine to drug transport assessed as OCTN2 transporter mediated effective permeability in rat jejunum at 76 uM in presence of L-carnitine. The data set is classed as ADME.

Data set [2] deals with Mus musculus. As to the kind of experiment: Toxicity in Kunming mouse assessed as […] degeneration in cardiac muscle at 102 mg/kg, po administered once daily for 14 days by hematoxylin/eosin staining based optical microscopic analysis. The data set is classed as organism-based. Particulars: in vivo, 336 h; call rule not given here. In outline:
(§1)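 Kunming mice, four per group, dosed orally once daily for 14 days with 102 mg/kg or saline control; body weight recorded every other day. Heart, liver, spleen, lung and kidney fixed in 10% buffered formalin, paraffin-embedded, sectioned, stained with hematoxylin and eosin, and examined by optical microscopy.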

Data set [3] has as its system Mus musculus. As to the kind of experiment: Toxicity in Kunming mouse assessed as […] degeneration in kidney at 102 mg/kg, po administered once daily for 14 days by hematoxylin/eosin staining based optical microscopic analysis. Format: organism-based. Particulars: in vivo, 336 h. The procedure, abridged: as §1
Data set [4] deals with Mus musculus. As to the kind of experiment: Toxicity in Kunming mouse assessed as fibrosis in spleen at 102 mg/kg, po administered once daily for 14 days by hematoxylin/eosin staining based optical microscopic analysis. The data set is classed as organism-based. Particulars: in vivo, 336 h. In outline: as §1
Data set [5] relates to OCTN2. The data set can be described thus: Ratio of drug transport in OCTN2 (unknown origin) expressing HEK293 cells assessed as transporter-mediated drug uptake at 25 uM to drug uptake in HEK293 cells at 25 uM. Format: ADME, cell-based. The conditions noted are these: human, HEK293 cells expressing OCTN2, against HEK293 cells. In outline: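 OCTN2-transfected HEK293 cells and mock HEK293 cells incubated with 25 µM compound at 37 °C for 15 min, then cellular uptake measured; n = 2.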

Data set [6] addresses T2, Organic cation/carnitine transporter 2 (Homo sapiens, UniProt O76082).
T2 sequence (O76082 whole entry): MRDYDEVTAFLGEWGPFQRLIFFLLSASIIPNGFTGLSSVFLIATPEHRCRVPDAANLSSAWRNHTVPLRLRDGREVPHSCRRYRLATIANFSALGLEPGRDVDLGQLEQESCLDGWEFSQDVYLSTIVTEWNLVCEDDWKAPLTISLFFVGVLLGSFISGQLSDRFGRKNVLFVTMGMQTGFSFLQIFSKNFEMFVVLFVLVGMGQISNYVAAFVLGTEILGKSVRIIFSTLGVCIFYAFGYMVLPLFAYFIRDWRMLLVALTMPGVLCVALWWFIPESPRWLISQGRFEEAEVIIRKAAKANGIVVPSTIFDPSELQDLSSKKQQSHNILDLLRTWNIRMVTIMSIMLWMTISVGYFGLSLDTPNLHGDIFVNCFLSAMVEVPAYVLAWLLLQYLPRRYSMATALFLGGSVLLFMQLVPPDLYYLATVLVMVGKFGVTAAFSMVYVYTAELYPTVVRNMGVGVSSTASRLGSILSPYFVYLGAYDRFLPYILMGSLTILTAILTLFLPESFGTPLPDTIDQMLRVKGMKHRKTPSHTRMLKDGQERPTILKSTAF
The data set can be described thus: Drug transport assessed as Vmax for OCTN2 transporter mediated drug uptake in human Caco2 cells after 10 mins by Eadie-Hofstee plot method. Format: ADME, cell-based. Particulars: caco-2, 10 min.

Data set [7] deals with Caco-2. The data set can be described thus: Ratio of IC50 for cytotoxicity against human Caco2 cells in presence of L-carnitine to IC50 for cytotoxicity against human Caco2 cells in absence of L-carnitine. The data set is classed as functional.
Data set [8] concerns BXPC-3. The data set can be described thus: Cytotoxicity against human BxPC3 cells assessed as decrease in cell viability after 48 hrs by MTT assay. Format: functional, cell-based. The procedure, abridged: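 BxPC-3 and Caco-2 cells exposed to compounds for 48 h. Viability read by MTT assay kit. IC50 calculated from dose-response.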
Data set [9] can be described thus: Tmax in Wistar rat at 50 mg/kg, po administered as single dose by UPLC-MS/MS method. The data set is classed as ADME, organism-based. Particulars: in vivo. In outline: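 Wistar rats, six per group, single oral dose equivalent to 50 mg/kg gemcitabine; separate group given gemcitabine iv at 7.5 mg/kg. Oral sampling at 5, 10, 15, 30 min and 1, 2, 4, 6, 8, 12, 24 h; iv at 15, 30 min and 2, 4, 8, 12, 24 h. Blood into THU-pretreated heparinized tubes, centrifuged 3000 × g 15 min, plasma at -80 °C. Prodrug and gemcitabine quantified by UPLC-MS/MS. F = AUCpo×Div/AUCiv/Dpo×100%.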

In data set [10] the test system is Heart. The data set can be described thus: Drug uptake in mouse heart at 102 mg/kg, po administered as single dose at 0.5 hrs post dose. Format: ADME, organism-based. The conditions noted are these: in vivo. In outline:
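Mice, three per time point, single oral dose of 102 mg/kg (equivalent to 50 mg/kg gemcitabine). Heart, liver, spleen, lung, kidney and brain collected at 0.16, 0.5 and 2 h, rinsed in saline. 0.3 g tissue homogenized 1 min in 1 mL saline, spun 13,000 rpm 4 °C 5 min. Gemcitabine measured in supernatant.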

Data set [11] concerns Mus musculus. As to the kind of experiment: Toxicity in Kunming mouse assessed as fibrosis in lung at 102 mg/kg, po administered once daily for 14 days by hematoxylin/eosin staining based optical microscopic analysis. Format: organism-based. The conditions noted are these: in vivo, 336 h. In outline:
as §1

A short description of data set [12]: Half life in rat hepatic homogenates at 5 uM by HPLC method. Format: ADME, tissue-based, Liver. In outline: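 Compound at 5 µM final in rat plasma, 20% rat hepatic homogenate or 20% rat intestinal homogenate at 37 °C for 24 h. Homogenates made by homogenizing 0.3 g saline-washed tissue in 1 mL saline, spun 13,000 rpm 4 °C 5 min. Sampled at intervals, analysed by HPLC. t1/2 = 0.693/k.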

In data set [13] the target is T1, Organic cation/carnitine transporter 2. As to the kind of experiment: Ratio of drug transport assessed as OCTN2 transporter mediated effective permeability in rat duodenum at 76 uM in absence of L-carnitine to drug transport assessed as OCTN2 transporter mediated effective permeability in rat duodenum at 76 uM in presence of L-carnitine. The data set is classed as ADME.

Data set [14] can be described thus: Stability of the compound in pH 6.8 phosphate buffer at 5 uM by HPLC method. Format: physicochemical. Particulars: pH 6.8, 5 µM. In outline:
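Compound dissolved at 5 µM in phosphate buffer (pH 1.2, 6.8 or 7.4), held at 37 °C for 24 h. Aliquots taken at intervals and analysed by HPLC. t1/2 = 0.693/k from linear regression of pseudo-first-order kinetics.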

For the compound `C[N+](C)(C)CC(CC(=O)[O-])OC(=O)CCCCC(=O)Nc1ccn([C@@H]2O[C@H](CO)[C@@H](O)C2(F)F)c(=O)n1` (stereo not given in full), the Ratio in [1] and in data set [13] was 11 throughout. Moreover, the Activity result is “Non-Toxic” in [2]; “Non-Toxic” in [3]; “Non-Toxic” in data set [4]; “Dose-dependent effect” in [8]; “Non-Toxic” in data set [11]. Moreover, the uptake ratio at 25 µM in data set [5] is 3 to 8. Further, the Vmax in data set [6] is 0.286 nmol/mg. Moreover, in [7], the “Ratio IC50” value is recorded as 8. Also, in data set [8] (BXPC-3, 48 h), the 50% inhibitory concentration (IC50) came to 320 nM. The Tmax in data set [9] worked out at 1.3 h. Further, the Drug uptake entry in data set [10] was “Active”. Besides, the half-life at 5 µM in data set [12] is 17.4 h. The Stability result in [14] was “Stable”.
